Compound activity as filed in PubChem BioAssay.
A selection: hits, their analogues and other compounds. The true share with any hit is near 2.2%.
ASAP1 GAP inh: ASAP1 ArfGAP inhibition; inhibition, % at 16.5 µM; 360,000 tested, 0.19% active; ASAP1-stimulated ARF1 GTP hydrolysis, GDP FP detection; AID 624377; in the data active = inhibition above about 25%
Target sequence (Q9ULH1 325-724 limits assumed): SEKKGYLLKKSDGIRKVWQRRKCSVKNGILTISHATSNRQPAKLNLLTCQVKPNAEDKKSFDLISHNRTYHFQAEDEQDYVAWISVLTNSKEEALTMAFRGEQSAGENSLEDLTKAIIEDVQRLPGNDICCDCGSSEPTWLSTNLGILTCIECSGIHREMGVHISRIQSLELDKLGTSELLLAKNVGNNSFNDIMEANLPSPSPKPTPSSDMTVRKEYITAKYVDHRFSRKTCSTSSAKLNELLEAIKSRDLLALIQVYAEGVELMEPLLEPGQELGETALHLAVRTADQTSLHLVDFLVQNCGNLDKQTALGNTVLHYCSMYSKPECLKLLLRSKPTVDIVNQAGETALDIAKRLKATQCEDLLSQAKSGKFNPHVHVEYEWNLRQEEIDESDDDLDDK
rCAG binder: molecules binding r(CAG) RNA repeats; r(CAG) RNA repeat, TO-PRO-1 dye displacement fluorescence; inhibition, % at 3 µM; 370,000 tested, 1.3% active;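 active = inhibition above the plate cutoff, the mean of all test compounds on that plate plus 3 SD, cut at about 35% in these data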;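 also: higher means more dye released from RNA so lower well fluorescence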
ARFGAP1 inhibitor: inhibitors of rat ARFGAP1; Q62848; Arfgap1-stimulated ARF1 GTP hydrolysis, GDP FP detection; inhibition, % at 16.5 µM; 360,000 tested, 0.26% active;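 active = inhibition above a per-plate limit, mean inhibition of low control wells plus 3 SD, cut at about 25% in these data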
Target sequence (Q62848 1-136 limits assumed): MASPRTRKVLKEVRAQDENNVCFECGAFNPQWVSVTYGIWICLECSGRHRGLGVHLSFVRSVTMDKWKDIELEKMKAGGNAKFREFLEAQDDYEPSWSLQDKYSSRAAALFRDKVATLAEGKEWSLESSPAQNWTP
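material = rat Arfgap1 catalytic domain, aa 1-136 | also added = human ARF1(Δ1-17)-GTP substrate | compound dosing = one concentration, 16.5 µM, DMSO 1.26% | times = GTP hydrolysis reaction 2 h at 25 °C | measured by = FP, GDP Alexa 633 tracer displaced from anti-GDP antibody, 620/688 nm | evaluation = percent inhibition of Arfgap1-stimulated GTP hydrolysis | replication = single well per compound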
NadD inh: NadD (S. aureus) enzyme inhibition; 360,000 tested, 0.78% active; inhibition, % at 20 µM; AID 602399; purified NadD enzyme, colorimetric absorbance read-out; in the data active = inhibition above about 26%
rCAG binder conf: r(CAG) RNA repeat binding, confirmation; 4,300 tested, 70% active; shares compounds with rCAG binder; TO-PRO-1 dye displacement fluorescence; inhibition, % at 3 µM;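 active = inhibition above a per-plate cutoff, the mean inhibition of sample wells plus 3 SD, cut at about 35% in these data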;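 also: loss of TO-PRO-1 fluorescence as compound displaces dye from 1x1 AA loop RNA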
dCAG dye counter: DNA CAG dye complex inhibition counter-screen | shares compounds with rCAG binder | d(CAG) DNA oligo TO-PRO-1 dye displacement, fluorescence | inhibition, % at 3 µM | 4,300 tested, 94% active | AID 652068;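 active = inhibition above its plate's cutoff, the mean test-well inhibition plus 3 SD, cut at about 4.8% in these data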;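 also: hits displace the dye from DNA and so lower well fluorescence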
A number is an active result; . = inactive; / = no result shown.

SMILES | ASAP1 GAP inh | rCAG binder | ARFGAP1 inhibitor | NadD inh | rCAG binder conf | dCAG dye counter
C/C(CC(=O)Nc1ccc(Cl)c(C(F)(F)F)c1)=N\NC(=O)c1ccccc1O | . | 53 | . | . | . | .
O=C(CC1S/C(=N/N=C/c2c[nH]c3ccc(OCc4ccccc4)cc23)NC1=O)Nc1ccccc1 (stereo not drawn) | . | 40 | . | . | 50 | 27
O=C(COc1ccccc1/C=C1\SC(=O)NC1=O)Nc1ccccc1 | . | 35 | . | . | 48 | 15
CCOC(=O)N1CCN(C(=O)C[C@@H]2C(=O)N(Cc3ccc(OC)cc3)C3=CCN(C(=O)OC(C)(C)C)C[C@]32C(=O)OCC)CC1 | / | . | / | / | / | /
Cc1cc(-n2c(=S)sc3c(=O)n(-c4ccc(F)cc4)c(SCC(=O)O)nc32)ccc1Cl | . | 48 | . | . | 38 | 12
COc1cc(/C=C2\SC(=S)N(C(Cc3ccccc3)C(=O)O)C2=O)ccc1O (stereo not drawn) | . | 45 | . | . | . | 7.9
Cc1cccc(NC(=S)NNC(=O)c2cc3c(s2)CCC(C)C3)c1C (stereo not drawn) | . | 37 | . | . | 35 | 12
Cc1ccc(S(=O)(=O)N2C(c3cccc(Cl)c3)CC=C(C(=O)O)C2c2cccc(Cl)c2)cc1 (stereo not drawn) | . | . | . | / | / | /
Cc1oc2c(C)c3oc(=O)c(CCC(=O)N4CCC(C(=O)NCCC(=O)O)(c5ccccc5)CC4)c(C)c3cc2c1C | . | 35.4 | . | . | 57.8 | 16.3
CC(=O)OC[C@@H]1CN(Cc2ccccc2)C[C@H](n2cnc3c(N4CCOCC4)ncnc32)O1 | . | . | . | . | / | /
COC(=O)C1=C(CSc2nc3c(cc2C#N)CN(C)CC3)OC(N)=C(C#N)C1c1ccc(F)cc1 (stereo not drawn) | . | 50 | . | . | . | 16
Cc1ccc(C(=O)C2CCN(CC(=O)N3CC(C)CC(C)C3)CC2)cc1 (stereo not drawn) | / | . | / | / | / | /
CC(C)(C)NC(=O)C(c1ccc(C#N)cc1)n1c(=O)c(-c2ccco2)nc2ccccc21 (stereo not drawn) | . | 37 | . | / | . | 13
COc1cccc(NC(=O)CN(C)CC(=O)Nc2ccc(C)c(S(=O)(=O)N3CCOCC3)c2)c1 | . | . | . | . | / | /
CCCOc1ccc(N2C(=O)CC(SC(=NC)Nc3ccc(F)cc3)C2=O)cc1 (stereo not drawn) | . | . | . | . | / | /
N#Cc1c(NC(=O)/C=C/c2ccco2)sc2c1CCCC2 | . | 38 | . | . | . | 14
Cc1cc(NS(=O)(=O)c2ccc(NC(=O)Cc3ccc(Cl)c(Cl)c3)cc2)on1 | / | 57 | / | / | 63 | 24
Cc1cccc(N2CCN(C3=NC(=O)/C(=C\c4cn[nH]c4-c4ccccc4)S3)CC2)c1 | . | . | . | . | / | /
CCc1nc2c(OCc3ccc(F)cc3)cccn2c1N(C)C(=O)COc1ccccc1 | . | . | . | . | / | /
Cc1ccc(C2=Nn3c(COc4ccc(Cl)cc4)nnc3SC2CC(=O)O)cc1 (stereo not drawn) | . | 47 | . | . | 42 | 11
O=C(Nc1ccc(Cl)c([N+](=O)[O-])c1)c1ccc2c(c1)OCCO2 | . | . | . | . | / | /
CCN(CC)S(=O)(=O)c1ccc(N/N=C/c2ccccc2OCC(=O)O)c([N+](=O)[O-])c1 | . | 75 | . | . | 75 | 36
O=C(O)C(Cc1ccccc1)N1C(=O)c2ccccc2C1=O (stereo not drawn) | . | . | . | . | / | /
C#CCN(C)S(=O)(=O)c1ccc(N2CCCC2)cc1Br | / | . | / | / | / | /
CCCC(=O)N1CCC[C@]2(CC[C@@H](CCC(=O)N(CC)CC)O2)C1 | / | . | / | / | / | /
SMILES | ASAP1 GAP inh | rCAG binder | ARFGAP1 inhibitor | NadD inh | rCAG binder conf | dCAG dye counter
COc1ccc(/C=N/NC(=O)c2nc(-c3ccccc3)n(-c3ccccc3)n2)cc1 | . | . | . | . | / | /
COC(=O)c1cc2c(c3c4cc(F)ccc4n(S(=O)(=O)c4ccc(OC)cc4)c13)C(=O)N(C)C2 | . | . | . | / | / | /
C/C(=N/NC(=O)c1sc(NS(=O)(=O)c2ccccc2)nc1C)c1ccccc1 | . | 58 | . | . | . | 7.1
Cc1cc(C)c(C)c(S(=O)(=O)N2C(=S)NC(=O)C2CC(C)C)c1C (stereo not drawn) | . | 41 | . | . | . | 8.0
Oc1c(Cl)cc(Cl)cc1/C=N/NC(=S)NC1CC2C=CC1C2 (stereo not drawn) | . | 65.6 | . | . | 81.1 | 47.4
C=CCN1C(=O)[C@@H](CC(=O)NCc2ccccc2)[C@]2(C(=O)OCC)CCCCC/C=C/12 | / | . | / | / | / | /
CCCc1cc2c(OC(=O)CC)c(-c3ccc(C(=O)OCC)o3)c(=O)oc2cc1OC | . | 38 | . | . | . | 6.8
CCOC(=O)C1=C(O)/C(=C\c2ccc(O)c(OCC)c2)N=C1C | . | . | . | . | / | /
COCCCN1C(=O)[C@H](CC(=O)NCc2ccccc2)[C@]2(C(=O)OC)CCCCC=C12 | / | . | / | / | / | /
CCOC(=O)[C@]12CCCC=C1N(CCCOC)C(=O)[C@@H]2CC(=O)N1CCN(C(=O)c2ccco2)CC1 | / | . | / | / | / | /
COC(=O)[C@]12C[C@H](CC(=O)NCCCCc3ccccc3)C(=O)N(Cc3ccc(Cl)cc3Cl)C1=C[C@H](C(C)C)O[C@@H]2C1CC1 | / | . | / | / | / | /
O=C(N=Nc1c(O)[nH]c2ccc([N+](=O)[O-])cc12)c1ccccc1Cl | . | . | . | . | / | /
O=C(c1ccccc1)N1CC[C@H]2[C@H](CCCN2Cc2cc(F)cc(F)c2)C1 | / | . | / | / | / | /
COc1ccc(CN(CC#Cc2ccc(C)cc2)C(N)=NC(=O)CCc2ccccc2)c(OC)c1 | / | . | / | / | / | /
COC(=O)[C@]12C[C@H](CC(=O)NCc3ccc(OC)c(OC)c3)C(=O)N(Cc3ccc4c(c3)OCO4)C1=C[C@H](COCc1ccccc1)O[C@@H]2C | . | . | . | / | / | /
Cc1ccc(/C=C/C(=O)c2ccccc(=O)c2O)c(C)c1 | . | . | . | . | / | /
O=C1CC(=Nc2ccc([N+](=O)[O-])cc2)NN1c1c(Cl)cc(Cl)cc1Cl | . | 48.5 | . | . | 48.7 | 32.2
CCOC(=O)c1sc(NS(=O)(=O)c2ccccc2)nc1C | . | . | . | . | / | /
O=C(O)C(Cc1ccccc1)N1C(=O)c2c(Cl)c(Cl)c(Cl)c(Cl)c2C1=O (stereo not drawn) | . | 51 | . | . | 53 | 17
Cc1nc(C)c(C(=O)NNS(=O)(=O)c2ccccc2)s1 | . | . | . | . | / | /
C=CCCC1(CCC)C(=O)/C(=C(\O)c2ccccc2)C(=O)C(CCC)=C1OC (stereo not drawn) | / | . | / | / | / | /
COc1ccc(NS(=O)(=O)c2cc([N+](=O)[O-])ccc2NN=Cc2ccccc2OCC(=O)O)cc1 | . | 85 | . | . | 88 | 63
COc1ccc(OC)c(NS(=O)(=O)c2ccc(SC)cc2)c1 | . | . | . | . | / | /
Cc1ccc(S(=O)(=O)/N=C2/NC(=O)/C(=C\c3ccco3)S2)cc1 | . | 69.0 | . | . | 42.7 | 11.3
O=C(COc1ccc2c(-c3ccccc3)cc(=O)oc2c1)NC(Cc1c[nH]c2ccccc12)C(=O)O (stereo not drawn) | . | 54 | . | . | 49 | 12
CN(C)c1ccc2cc(S(=O)(=O)O)cc(O)c2c1 | . | 59 | . | . | . | 10
NC(c1ccccc1)c1csc(NC(=O)Nc2cccc(Cl)c2)n1 (stereo not drawn) | . | 48 | . | . | 37 | 17
